Laboratory results as given in ChEMBL document CHEMBL4196195, “( R)- N-(1-Methyl-2-hydroxyethyl)-13-( S)-methyl-arachidonamide (AMG315): A Novel Chiral Potent Endocannabinoid Ligand with Stability to Metabolizing Enzymes” (J Med Chem, 2018).
The source made the active and inactive calls.

Tests used:
Cannabinoid receptor 1 [1] = target: T1, Cannabinoid receptor 1 (Rattus norvegicus, UniProt P20272); experiment: Displacement of [3H]CP-55,940 from CB1 receptor in rat brain membranes in absence of FAAH inhibitor PMSF by radioligand binding assay; type: cell membranes, Membrane
Cannabinoid receptor 1 [2] = target: T1, Cannabinoid receptor 1; experiment: Agonist activity at rat CB1 receptor expressed in HEK293 cells assessed as inhibition of forskolin-induced cAMP accumulation incubated for 30 mins; type: functional, cell-based
Procedure, shortened: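 HEK293 cells stably expressing rCB1, harvested with nonenzymatic dissociation reagent, washed in HBSS, 1000–1500 cells/well. Test compound at various concentrations with forskolin (2 μM final) in stimulation buffer, 30 min at room temperature. cAMP read by TR-FRET (Eu-cAMP tracer plus ULight anti-cAMP, 60 min room temperature). Forskolin-stimulated cAMP set to 100%. EC50 from nonlinear regression; two independent experiments in triplicate.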

Cannabinoid receptor 2 [3] = target: Cannabinoid receptor 2 (Mus musculus, UniProt P47936); experiment: Displacement of [3H]CP-55,940 from mouse CB2 receptor expressed in HEK293 cell membranes in absence of FAAH inhibitor PMSF by radioligand binding assay
Procedure, shortened: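 Membranes from HEK293 cells expressing human or mouse CB2 (preparations lacking FAAH activity), competing against [3H]CP-55,940. IC50 by nonlinear regression, converted to Ki. Three independent experiments run in triplicate; Ki is the mean of the three.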

[4] = target: Cannabinoid receptor 1 (Rattus norvegicus) (UniProt P20272); experiment: Agonist activity at rat CB1 receptor expressed in HEK293 cells assessed as inhibition of forskolin-induced cAMP accumulation incubated for 30 mins relative to 500 nM CP-55,940; type: functional, cell-based
Cannabinoid receptor 2 [5] = target: Cannabinoid receptor 2 (Homo sapiens, UniProt P34972); experiment: Displacement of [3H]CP-55,940 from human CB2 receptor expressed in HEK293 cell membranes in absence of FAAH inhibitor PMSF by radioligand binding assay
Cannabinoid receptor 1 [6] = target: T1, Cannabinoid receptor 1; experiment: Displacement of [3H]CP-55,940 from CB1 receptor in rat brain membranes in presence of FAAH inhibitor PMSF by radioligand binding assay; type: cell membranes, Membrane
[7] = target: T2, FAAH (fatty-acid amide hydrolase 1) (Homo sapiens, UniProt O00519); experiment: Stability assessed as human FAAH-mediated compound hydrolysis by LC-MS/MS analysis; type: ADME; conditions: human FAAH (fatty-acid amide hydrolase 1), read-out: Stability
T2 sequence (O00519 whole entry): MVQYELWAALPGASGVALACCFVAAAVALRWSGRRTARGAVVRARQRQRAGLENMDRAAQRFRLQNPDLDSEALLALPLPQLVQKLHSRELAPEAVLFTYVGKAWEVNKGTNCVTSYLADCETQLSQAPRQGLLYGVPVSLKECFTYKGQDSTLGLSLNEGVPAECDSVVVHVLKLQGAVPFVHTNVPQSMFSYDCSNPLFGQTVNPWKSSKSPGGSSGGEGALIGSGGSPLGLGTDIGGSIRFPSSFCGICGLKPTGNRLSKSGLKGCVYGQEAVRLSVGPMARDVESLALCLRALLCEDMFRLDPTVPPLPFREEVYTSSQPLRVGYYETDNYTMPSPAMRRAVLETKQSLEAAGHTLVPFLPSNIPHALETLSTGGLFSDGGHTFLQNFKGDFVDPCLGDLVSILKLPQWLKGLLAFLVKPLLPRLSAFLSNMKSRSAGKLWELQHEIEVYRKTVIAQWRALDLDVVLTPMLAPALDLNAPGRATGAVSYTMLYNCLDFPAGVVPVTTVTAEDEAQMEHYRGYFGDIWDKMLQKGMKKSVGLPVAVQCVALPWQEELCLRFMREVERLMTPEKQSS
Procedure, shortened: (§1)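 Expressed, partially purified rat or human FAAH incubated with compound, or AEA as reference substrate, for 30 min. Aliquots at time points quenched in acetonitrile to precipitate protein. Remaining compound measured by LC-MS/MS on a cyano column with 10 mM ammonium acetate pH 7.3/methanol at 0.5 mL/min.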

[8] = target: T3, Prostaglandin G/H synthase 2 (Mus musculus, UniProt Q05769); experiment: Stability assessed as mouse COX2-mediated compound oxidation by measuring oxygen consumption by polarographic assay; type: ADME
T3 sequence (Q05769 whole entry): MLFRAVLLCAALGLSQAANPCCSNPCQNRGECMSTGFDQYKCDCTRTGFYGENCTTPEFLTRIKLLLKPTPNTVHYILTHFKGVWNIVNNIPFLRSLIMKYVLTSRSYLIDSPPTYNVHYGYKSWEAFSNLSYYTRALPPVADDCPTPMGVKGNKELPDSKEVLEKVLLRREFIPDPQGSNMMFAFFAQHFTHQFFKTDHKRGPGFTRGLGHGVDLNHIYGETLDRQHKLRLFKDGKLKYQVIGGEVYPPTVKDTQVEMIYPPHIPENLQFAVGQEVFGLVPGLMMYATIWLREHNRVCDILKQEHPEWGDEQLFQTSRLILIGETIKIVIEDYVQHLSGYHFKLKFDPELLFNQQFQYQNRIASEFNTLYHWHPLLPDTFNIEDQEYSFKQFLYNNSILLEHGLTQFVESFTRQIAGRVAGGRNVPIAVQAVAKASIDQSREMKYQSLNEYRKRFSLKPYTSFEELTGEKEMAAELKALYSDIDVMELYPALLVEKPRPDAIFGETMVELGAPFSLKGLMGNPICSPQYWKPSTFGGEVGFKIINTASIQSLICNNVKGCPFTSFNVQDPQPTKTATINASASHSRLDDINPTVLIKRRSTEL

[9] = target: T2, FAAH (fatty-acid amide hydrolase 1); experiment: Stability assessed as half life for human FAAH-mediated compound hydrolysis by LC-MS/MS analysis; type: ADME; conditions: human FAAH (fatty-acid amide hydrolase 1); procedure, shortened: as §1
Mus musculus [10] = experiment: Antiallodynic activity in CD1 mouse model of CFA-induced inflammatory pain assessed as increase in CFA-reduced mechanical paw withdrawal threshold at 20 mg/kg, ip measured at 60 mins post injection; type: functional, organism-based
Procedure, shortened: (§2)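 Adult male mice (39 ± 10 g), wild-type CD1 or CB1 KO on CD1 background, single housed. CFA:saline 1:1 (20 μL) injected intraplantar into right hind paw; 48 h allowed before dosing. Drug given ip in 5 mL/kg, vehicle group included. Electronic von Frey (90 g probe) after ≥30 min habituation, read in duplicate per paw, at baseline, 48 h post-CFA and 10, 30, 60, 120 min post-dose. Two-way mixed ANOVA with Bonferroni post hoc tests.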

Mus musculus [11] = experiment: Antiallodynic activity in CD1 mouse model of CFA-induced inflammatory pain assessed as increase in CFA-reduced mechanical paw withdrawal threshold at 20 mg/kg, ip measured at 120 mins post injection; type: functional, organism-based; procedure, shortened: as §2
Mus musculus [12] = experiment: Antiallodynic activity in CD1 mouse model of CFA-induced inflammatory pain assessed as increase in CFA-reduced mechanical paw withdrawal threshold at 20 mg/kg, ip measured up to 30 mins post injection; type: functional, organism-based; procedure, shortened: as §2
Mus musculus [13] = experiment: Antiallodynic activity in CD1 mouse model of CFA-induced inflammatory pain assessed as increase in CFA-reduced mechanical paw withdrawal threshold at 20 mg/kg, ip measured at 10 mins post injection; type: functional, organism-based; procedure, shortened: as §2

Chain of Cannabinoid receptor 2 (Mus musculus, UniProt P47936) (P47936 whole entry): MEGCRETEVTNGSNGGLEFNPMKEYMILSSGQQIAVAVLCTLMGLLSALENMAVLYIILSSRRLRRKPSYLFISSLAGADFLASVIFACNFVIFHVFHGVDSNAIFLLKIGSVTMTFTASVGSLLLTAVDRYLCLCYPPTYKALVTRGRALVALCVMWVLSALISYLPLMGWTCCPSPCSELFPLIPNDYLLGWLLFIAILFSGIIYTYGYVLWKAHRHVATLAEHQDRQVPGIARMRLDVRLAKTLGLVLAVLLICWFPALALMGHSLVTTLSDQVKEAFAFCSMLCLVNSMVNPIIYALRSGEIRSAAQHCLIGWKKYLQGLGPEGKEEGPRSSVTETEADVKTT
Chain of Cannabinoid receptor 2 (Homo sapiens, UniProt P34972) (P34972 whole entry): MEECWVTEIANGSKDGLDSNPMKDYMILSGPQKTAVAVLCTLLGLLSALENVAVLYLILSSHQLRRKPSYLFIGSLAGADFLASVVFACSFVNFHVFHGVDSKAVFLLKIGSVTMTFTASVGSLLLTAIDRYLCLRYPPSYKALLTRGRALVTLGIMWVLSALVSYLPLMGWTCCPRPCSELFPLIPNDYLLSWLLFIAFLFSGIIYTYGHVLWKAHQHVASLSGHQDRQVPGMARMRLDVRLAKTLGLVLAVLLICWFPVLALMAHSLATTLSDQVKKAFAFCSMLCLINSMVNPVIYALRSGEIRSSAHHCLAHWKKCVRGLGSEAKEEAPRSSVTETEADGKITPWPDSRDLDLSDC
Chain of Cannabinoid receptor 1 (Rattus norvegicus) (P20272 whole entry): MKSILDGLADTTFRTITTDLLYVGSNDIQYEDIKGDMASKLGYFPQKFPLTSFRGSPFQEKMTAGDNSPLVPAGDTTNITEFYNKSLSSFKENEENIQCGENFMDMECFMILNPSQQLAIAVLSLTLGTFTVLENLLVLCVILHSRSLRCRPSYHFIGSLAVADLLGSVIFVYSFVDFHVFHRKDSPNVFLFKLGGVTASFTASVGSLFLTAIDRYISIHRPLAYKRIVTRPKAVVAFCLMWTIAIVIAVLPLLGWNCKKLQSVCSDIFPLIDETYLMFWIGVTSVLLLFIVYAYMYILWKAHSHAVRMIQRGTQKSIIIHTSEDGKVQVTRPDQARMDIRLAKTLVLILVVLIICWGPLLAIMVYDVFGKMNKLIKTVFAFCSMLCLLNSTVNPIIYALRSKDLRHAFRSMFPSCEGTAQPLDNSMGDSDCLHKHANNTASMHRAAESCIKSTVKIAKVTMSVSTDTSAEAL
T1 sequence (P20272 whole entry): as above

Structure (SMILES)	Ki (Cannabinoid receptor 1 [1])	EC50 (Cannabinoid receptor 1 [2]; hek293)	Ki (Cannabinoid receptor 2 [3])	Emax [4]	Ki (Cannabinoid receptor 2 [5])	Ki (Cannabinoid receptor 1 [6])	EC50 (Cannabinoid receptor 1 [2]; read-out: EC50)	half-life [7]	Stability [8]	half-life [9]	Activity (Mus musculus [10])	Activity (Mus musculus [11])	Activity (Mus musculus [12])	Activity (Mus musculus [13])
CCCCC/C=C\[C@@H](C)/C=C\C/C=C\C/C=C\CCCC(=O)NCCO	> 1000 nM	Not Active	> 1000 nM	inactive	> 1000 nM	> 1000 nM	–	–	–	–	–	–	–	–
CCCCC/C=C\[C@H](C)/C=C\C/C=C\C/C=C\CCCC(=O)NC1CCC1	17.6 nM	–	90 nM	92%	6.8 nM	23.1 nM	36.1 nM	30 min	Stable	–	–	–	–	–
CCCCC/C=C\[C@H](C)/C=C\C/C=C\C/C=C\CCCC(=O)NC1CC1	14.7 nM	–	57.5 nM	88%	4.3 nM	1.5 nM	0.3 nM	–	Stable	25.2 min	–	–	–	–
C[C@H](/C=C\C/C=C\C/C=C\CCCC(=O)NC1CC1)/C=C\CCCCCN=[N+]=[N-]	10.5 nM	–	13.3 nM	85%	8.5 nM	6.3 nM	1.9 nM	–	–	–	–	–	–	–
CCCCC/C=C\C/C=C\[C@H](C)/C=C\C/C=C\CCCC(=O)NCCO	> 1000 nM	–	> 1000 nM	–	> 1000 nM	> 1000 nM	–	–	–	–	–	–	–	–
CCCCC/C=C\[C@H](C)/C=C\C/C=C\C/C=C\CCCC(=O)NC1CCCC1	123 nM	–	387 nM	–	139 nM	79 nM	–	30 min	–	–	–	–	–	–
CCCCC/C=C\C/C=C\C/C=C\C/C=C\CCCC(=O)N[C@H](C)CO [METHANANDAMIDE]	–	–	> 1000 nM	–	–	–	–	–	–	–	Active	inactive	Active	Active
C#CCNC(=O)CCC/C=C\C/C=C\C/C=C\[C@@H](C)/C=C\CCCCC	8.6 nM	–	74 nM	89%	11.2 nM	4.3 nM	10.4 nM	30 min	–	–	–	–	–	–
CCCCC/C=C\C/C=C\[C@@H](C)/C=C\C/C=C\CCCC(=O)NCCO	> 1000 nM	–	> 1000 nM	–	> 1000 nM	> 1000 nM	–	–	–	–	–	–	–	–
C[C@H](/C=C\C/C=C\C/C=C\CCCC(=O)NC1CC1)/C=C\CCCCCN=C=S	20.3 nM	–	47.7 nM	–	22.1 nM	15.6 nM	–	–	–	–	–	–	–	–
CCCCC/C=C\[C@H](C)/C=C\C/C=C\C/C=C\CCCC(=O)NCCO	> 1000 nM	–	137 nM	88%	50.5 nM	4.8 nM	13.2 nM	–	Stable	13.5 min	–	–	–	–
CCCCC/C=C\C/C=C\C/C=C\[C@H](C)/C=C\CCCC(=O)NCCO	326 nM	–	7.5 nM	100%	24.7 nM	1.7 nM	4.8 nM	–	Stable	–	–	–	–	–
CCCCC/C=C\C/C=C\C/C=C\[C@@H](C)/C=C\CCCC(=O)N[C@H](C)CO	29.3 nM	–	> 1000 nM	98%	120 nM	21.4 nM	58.3 nM	–	Stable	–	–	–	–	–
CCCCC/C=C\[C@H](C)/C=C\C/C=C\C/C=C\CCCC(=O)NCCCl	45.3 nM	–	401 nM	–	10.4 nM	3.9 nM	–	–	–	–	–	–	–	–
CCCCC/C=C\C/C=C\C/C=C\[C@@H](C)/C=C\CCCC(=O)NCCO	> 1000 nM	Not Active	> 1000 nM	inactive	188 nM	520 nM	–	–	Stable	–	–	–	–	–
CCCCC/C=C\[C@@H](C)/C=C\C/C=C\C/C=C\CCCC(=O)N[C@H](C)CO	> 1000 nM	–	> 1000 nM	–	–	> 1000 nM	–	–	–	–	–	–	–	–
C[C@H](/C=C\C/C=C\C/C=C\CCCC(=O)N[C@H](C)CO)/C=C\CCCOc1ccccc1	65 nM	–	> 1000 nM	–	286 nM	83 nM	–	–	–	–	–	–	–	–
